Experiments:
U-251 = assay: Growth inhibition of human U251 cells assessed as cell growth at 10 uM incubated for 48 hrs by sulforhodamine B assay relative to control; assay type: functional; details: U-251, 48 h, read-out: Activity
Outline: (§1)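 NCI-60 single-dose screen at 10 µM run by the NCI Developmental Therapeutics Program; growth percent read from the one-dose mean graph, with percent inhibition approximated from those growth-percent values.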

OVCAR-4 = assay: Growth inhibition of human OVCAR4 cells assessed as cell growth at 10 uM incubated for 48 hrs by sulforhodamine B assay relative to control; assay type: functional; details: OVCAR-4, 48 h, read-out: Activity
Outline: (§2)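 NCI-60 one-dose screen run by the NCI Developmental Therapeutics Program at a single 10 µM concentration; growth percent read from the one-dose mean graph.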

LOX IMVI = assay: Growth inhibition of human LOXIMVI cells assessed as cell growth at 10 uM incubated for 48 hrs by sulforhodamine B assay relative to control; assay type: functional; details: read-out: Activity; outline: as §2
HCC 2998 = assay: Growth inhibition of human HCC2998 cells assessed as cell growth at 10 uM incubated for 48 hrs by sulforhodamine B assay relative to control; assay type: functional; details: HCC 2998, 48 h, read-out: Activity; outline: as §2
SK-OV-3 = assay: Growth inhibition of human SKOV3 cells at 10 uM incubated for 48 hrs by sulforhodamine B assay relative to control; assay type: functional; details: SK-OV-3, 48 h, read-out: GI; outline: as §2
HCT-116 = assay: Growth inhibition of human HCT116 cells assessed as cell growth at 10 uM incubated for 48 hrs by sulforhodamine B assay relative to control; assay type: functional; details: HCT-116, 48 h, read-out: Activity; outline: as §2
MDA-MB-468 = assay: Growth inhibition of human MDA-MB-468 cells at 10 uM incubated for 48 hrs by sulforhodamine B assay relative to control; assay type: functional; details: MDA-MB-468, 48 h, read-out: GI; outline: as §2
DU-145 = assay: Growth inhibition of human DU145 cells assessed as cell growth at 10 uM incubated for 48 hrs by sulforhodamine B assay relative to control; assay type: functional; details: DU-145, 48 h, read-out: Activity; outline: as §2
HCT-15 = assay: Growth inhibition of human HCT15 cells assessed as cell growth at 10 uM incubated for 48 hrs by sulforhodamine B assay relative to control; assay type: functional; details: HCT-15, 48 h, read-out: Activity; outline: as §2
IGROV-1 = assay: Growth inhibition of human IGROV1 cells at 10 uM incubated for 48 hrs by sulforhodamine B assay relative to control; assay type: functional; details: IGROV-1, 48 h, read-out: GI; outline: as §2
A549 = assay: Growth inhibition of human A549/ATCC cells assessed as cell growth at 10 uM incubated for 48 hrs by sulforhodamine B assay relative to control; assay type: functional; details: A549, 48 h, read-out: Activity; outline: as §2
NCI-H522 = assay: Growth inhibition of human NCI-H522 cells assessed as cell growth at 10 uM incubated for 48 hrs by sulforhodamine B assay relative to control; assay type: functional; details: NCI-H522, 48 h, read-out: Activity; outline: as §2
NCI-H322M = assay: Growth inhibition of human NCI-H322M cells at 10 uM incubated for 48 hrs by sulforhodamine B assay relative to control; assay type: functional; details: read-out: GI; outline: as §2
KM12 = assay: Growth inhibition of human KM12 cells assessed as cell growth at 10 uM incubated for 48 hrs by sulforhodamine B assay relative to control; assay type: functional; details: KM12, 48 h, read-out: Activity; outline: as §2
ACHN = assay: Growth inhibition of human ACHN cells at 10 uM incubated for 48 hrs by sulforhodamine B assay relative to control; assay type: functional; details: read-out: GI; outline: as §2
A498 = assay: Growth inhibition of human A498 cells assessed as cell growth at 10 uM incubated for 48 hrs by sulforhodamine B assay relative to control; assay type: functional; details: A498, 48 h, read-out: Activity; outline: as §2
Hs-578T = assay: Growth inhibition of human Hs 578T cells assessed as cell growth at 10 uM incubated for 48 hrs by sulforhodamine B assay relative to control; assay type: functional; details: read-out: Activity; outline: as §2
HOP-62 = assay: Growth inhibition of human HOP62 cells assessed as cell growth at 10 uM incubated for 48 hrs by sulforhodamine B assay relative to control; assay type: functional; details: HOP-62, 48 h, read-out: Activity; outline: as §2
SK-MEL-2 = assay: Growth inhibition of human SK-MEL-2 cells assessed as cell growth at 10 uM incubated for 48 hrs by sulforhodamine B assay relative to control; assay type: functional; details: SK-MEL-2, 48 h, read-out: Activity; outline: as §2
NCI-H23 = assay: Growth inhibition of human NCI-H23 cells assessed as cell growth at 10 uM incubated for 48 hrs by sulforhodamine B assay relative to control; assay type: functional; details: NCI-H23, 48 h, read-out: Activity; outline: as §2
CCRF-CEM = assay: Growth inhibition of human CCRF-CEM cells assessed as cell growth at 10 uM incubated for 48 hrs by sulforhodamine B assay relative to control; assay type: functional; details: read-out: Activity; outline: as §2
SF-539 = assay: Growth inhibition of human SF539 cells assessed as cell growth at 10 uM incubated for 48 hrs by sulforhodamine B assay relative to control; assay type: functional; details: SF-539, 48 h, read-out: Activity; outline: as §2
M14 = assay: Growth inhibition of human M14 cells assessed as cell growth at 10 uM incubated for 48 hrs by sulforhodamine B assay relative to control; assay type: functional; details: M14, 48 h, read-out: Activity; outline: as §2
UACC-257 = assay: Growth inhibition of human UACC257 cells assessed as cell growth at 10 uM incubated for 48 hrs by sulforhodamine B assay relative to control; assay type: functional; details: UACC-257, 48 h, read-out: Activity; outline: as §1
MDA-MB-231 = assay: Growth inhibition of human MDA-MB-231 cells assessed as cell growth at 10 uM incubated for 48 hrs by sulforhodamine B assay relative to control; assay type: functional; details: MDA-MB-231, 48 h, read-out: Activity; outline: as §2
SF-295 = assay: Growth inhibition of human SF295 cells assessed as cell growth at 10 uM incubated for 48 hrs by sulforhodamine B assay relative to control; assay type: functional; details: SF-295, 48 h, read-out: Activity; outline: as §2
MDA-MB-361 = assay: Cytotoxicity against human MDA-MB-361 cells over expressing HER2 assessed as reduction in cell viability after 72 hrs by sulforhodamine B assay; assay type: functional, cell-based; details: MDA-MB-361, 72 h
Outline: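 Cells seeded and grown 24 h, then exposed to 0.1% DMSO vehicle or 0.3125-20 μM compound for 72 h. Fixed with ice-cold 50% TCA (1 h, 4 °C), stained with 0.4% SRB 30 min at room temperature, dye solubilized in 10 mM tris base pH 10.5, OD read at 560 nm. Survival fraction = OD treated/OD vehicle; IC50 from triplicates of at least two independent experiments, mean ± SD.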

HOP-92 = assay: Growth inhibition of human HOP92 cells assessed as cell growth at 10 uM incubated for 48 hrs by sulforhodamine B assay relative to control; assay type: functional; details: HOP-92, 48 h, read-out: Activity; outline: as §2
UO-31 = assay: Growth inhibition of human UO31 cells assessed as cell growth at 10 uM incubated for 48 hrs by sulforhodamine B assay relative to control; assay type: functional; details: UO-31, 48 h, read-out: Activity; outline: as §1

In the case of Nc1ccc(-c2cc3c(Nc4ccc(OCc5cccc(F)c5)c(Cl)c4)ncnc3s2)cc1, the growth at 10 µM (U-251) is reported as 57%, the growth at 10 µM (OVCAR-4) is reported as 54.8% and the growth at 10 µM (LOX IMVI) is reported as 24.5%. The growth at 10 µM (HCC 2998) was 38.6%, the inhibition of growth at 10 µM (SK-OV-3) was 100% and the growth at 10 µM (HCT-116) was 50.7%. For the same compound, the inhibition of growth at 10 µM (MDA-MB-468) was 85%, the growth at 10 µM (DU-145) was 36.9% and the growth at 10 µM (HCT-15) was 32.9%. For the same compound, the inhibition of growth at 10 µM (IGROV-1) was 60%, the growth at 10 µM (A549) was 21.2% and the growth at 10 µM (NCI-H522) was 13.1%. It also gave an inhibition of growth at 10 µM (NCI-H322M) of 75%, a growth at 10 µM (KM12) of 24% and an inhibition of growth at 10 µM (ACHN) of 70%. It also gave a growth at 10 µM (A498) of 39.3%, a growth at 10 µM (Hs-578T) of 77% and a growth at 10 µM (HOP-62) of 62.3%. It also gave a growth at 10 µM (SK-MEL-2) of 25.4%, a growth at 10 µM (NCI-H23) of 68.6% and a growth at 10 µM (CCRF-CEM) of 23.9%. The growth at 10 µM (SF-539) was 57.4%, the growth at 10 µM (M14) was 51.9% and the growth at 10 µM (UACC-257) was 18.3%. The growth at 10 µM (MDA-MB-231) was 13.4%, the growth at 10 µM (SF-295) was 47.8% and the IC50 (MDA-MB-361) was 5.7 µM. For the same compound, the growth at 10 µM (HOP-92) was 45.8% and the growth at 10 µM (UO-31) was 19.6%.

O=[N+]([O-])c1ccc(-c2cc3c(Nc4ccc(OCc5cccc(F)c5)c(Cl)c4)ncnc3s2)cc1 gave a growth at 10 µM (U-251) of 55.1%, a growth at 10 µM (OVCAR-4) of 89.6% and a growth at 10 µM (LOX IMVI) of 75.5%. It also gave a growth at 10 µM (HCC 2998) of 97.3%, an inhibition of growth at 10 µM (SK-OV-3) of 0% and a growth at 10 µM (HCT-116) of 60.2%. For the same compound, the inhibition of growth at 10 µM (MDA-MB-468) was 40%, the growth at 10 µM (DU-145) was 82.1% and the growth at 10 µM (HCT-15) was 63.4%. It also gave an inhibition of growth at 10 µM (IGROV-1) of 12%, a growth at 10 µM (A549) of 51.4% and a growth at 10 µM (NCI-H522) of 68.3%. For the same compound, the inhibition of growth at 10 µM (NCI-H322M) was 15%, the growth at 10 µM (KM12) was 80% and the inhibition of growth at 10 µM (ACHN) was 23%. For the same compound, the growth at 10 µM (A498) was 84.8%, the growth at 10 µM (Hs-578T) was 94.9% and the growth at 10 µM (HOP-62) was 94.7%. For the same compound, the growth at 10 µM (SK-MEL-2) was 86.2%, the growth at 10 µM (NCI-H23) was 73.1% and the growth at 10 µM (CCRF-CEM) was 68.6%. For the same compound, the growth at 10 µM (SF-539) was 99.2%, the growth at 10 µM (M14) was 77.2% and the growth at 10 µM (UACC-257) was 93.5%. The growth at 10 µM (MDA-MB-231) was 87.8%, the growth at 10 µM (SF-295) was 69.7% and the IC50 (MDA-MB-361) was 7.5 µM. For the same compound, the growth at 10 µM (HOP-92) was 82.1% and the growth at 10 µM (UO-31) was 59.2%.

Source: ChEMBL document CHEMBL4270530, “Surmounting the resistance against EGFR inhibitors through the development of thieno[2,3-d]pyrimidine-based dual EGFR/HER2 inhibitors” (Eur J Med Chem, 2018)
